Drawing on ChEMBL document CHEMBL1134670, “Synthesis and cytotoxicity on sensitive and doxorubicin-resistant cell lines of new pyrrolo[2,1-c][1,4]benzodiazepines related to anthramycin” (J Med Chem, 2001), this text covers IC50 for five molecules.

In experiment [1] the test system is HCT-15. The experiment in a line: In vitro cytotoxicity expressed as concentration that inhibits 50% of HCT 15 (colon) sensitive variant cell proliferation. The note with it: Homo sapiens. Type of experiment: functional, cell-based. The essentials: (§1)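 Cells were kept at 37 °C in sealed dishes of MEM with 10% heat-inactivated FCS plus glutamine, penicillin, streptomycin and gentamycin. […] Cells were plated at 10 000 cells/mL for 24 h, then given nine concentrations from 10^-5 to 10^-9 M. Growth was read by MTT colorimetric assay.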

The nature of experiment [2]: In vitro cytotoxicity expressed as concentration that inhibits 50% of U373 (glioblastoma) resistant variant cell proliferation. Type of experiment: functional, cell-based, U-373MG ATCC. Particulars: Homo sapiens, U373 MG. The essentials:
as §1

Experiment [3] concerns T-24. The experiment in a line: In vitro cytotoxicity expressed as concentration that inhibits 50% of T24 (bladder) sensitive variant cell proliferation. In kind it is functional, cell-based. The note with it: Homo sapiens. The essentials: as §1
Experiment [4] relates to K562. The experiment in a line: In vitro cytotoxicity expressed as concentration that inhibits 50% of K562S (sensitive clone)cell proliferation. In kind it is functional, cell-based. The note with it: Homo sapiens.
The test system of experiment [5] is HCT-15. The experiment in a line: In vitro cytotoxicity expressed as concentration that inhibits 50% of HCT 15 (colon) resistant variant cell proliferation. In kind it is functional, cell-based. Particulars: Homo sapiens. In short, it runs like this:
as §1

Another experiment has as its system U373 MG. The experiment in a line: In vitro cytotoxicity expressed as concentration that inhibits 50% of U373 (glioblastoma) sensitive variant cell proliferation. Type of experiment: functional, cell-based, U-373MG ATCC. Particulars: Homo sapiens. In short, it runs like this:
as §1

Experiment [6] has as its system LoVo. The experiment in a line: In vitro cytotoxicity expressed as concentration that inhibits 50% of LoVo (colon) sensitive variant cell proliferation. Type of experiment: functional, cell-based. The note with it: Homo sapiens. In short, it runs like this:
as §1

In experiment [7] the test system is K562. The experiment in a line: In vitro cytotoxicity expressed as concentration that inhibits 50% of K562R (resistant clone) cell proliferation. Type of experiment: functional, cell-based. Particulars: Homo sapiens.
In experiment [8] the test system is T-24. The experiment in a line: In vitro cytotoxicity expressed as concentration that inhibits 50% of T24 (bladder) resistant variant cell proliferation. In kind it is functional, cell-based. The note with it: Homo sapiens. The essentials: as §1
A further experiment has as its system HCT-116. The experiment in a line: In vitro cytotoxicity expressed as concentration that inhibits 50% of HCT(human colon carcinoma)116 cell proliferation. Type of experiment: functional, cell-based.
The test system of experiment [9] is U-87 MG. The experiment in a line: In vitro cytotoxicity expressed as concentration that inhibits 50% of U87 (glioblastoma) resistant variant cell proliferation. In kind it is functional, cell-based, U-87MG ATCC. Particulars: Homo sapiens. In short, it runs like this:
as §1

A further experiment concerns Vero. The experiment in a line: In vitro cytotoxicity expressed as conc. that inhibits 50% of VERO(monkey kidney) cell proliferation. Type of experiment: functional, cell-based. Particulars: Chlorocebus sabaeus. The essentials:
(§2)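 KB and VERO monolayers in medium 199 with 10% newborn calf serum, 12 × 10^4 cells seeded per well. Serial dilutions from a DMSO or water stock were added at seeding, with final DMSO below 1%. Cultures were held 48 h at 37 °C in 5% CO2. Viability was then measured after 18 h in neutral red medium, SDS lysis and dye absorbance at 540 nm.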

Experiment [10] in a line: (§3) In vitro cytotoxicity expressed as concentration that inhibits 50% of J82 (bladder) resistant variant cell proliferation. Type of experiment: functional. The note with it: Homo sapiens. In short, it runs like this:
as §1

The test system of experiment [11] is LoVo. The experiment in a line: In vitro cytotoxicity expressed as concentration that inhibits 50% of LoVo (colon) resistant cell proliferation. Type of experiment: functional, cell-based. Particulars: Homo sapiens. In short, it runs like this: as §1
Experiment [12] concerns U-87 MG. The experiment in a line: In vitro cytotoxicity expressed as concentration that inhibits 50% of U87 (glioblastoma) sensitive variant cell proliferation. Type of experiment: functional, cell-based, U-87MG ATCC. Particulars: Homo sapiens. In short, it runs like this: as §1
The species named for another experiment is Homo sapiens. The experiment in a line: In vitro cytotoxicity expressed as conc. that inhibits 50% of KB (human) cell proliferation. Type of experiment: functional. In short, it runs like this:
as §2

Experiment [13] in a line: as §3. Type of experiment: functional. Particulars: Homo sapiens. The essentials: as §1
The source holds these as a separate data set.

Experiment [14] has as its system K562. The experiment in a line: In vitro cytotoxicity expressed as concentration that inhibit 50% of K562R (resistant clone) cell proliferation. In kind it is functional, cell-based. The note with it: Homo sapiens.
A short description of experiment [15]: In vitro cytotoxicity expressed as concentration that inhibits 50% of J82 (bladder) sensitive variant cell proliferation. In kind it is functional. The note with it: Homo sapiens. The essentials:
as §1

Each structure is given as a SMILES string. pIC50: −log10 of the molar value. A value given as a limit tells only on which side of the number the result lay.

With `CO[C@H]1Nc2cc3c(cc2C(=O)N2C=C(/C=C/C(=O)N(C)C)C[C@@H]12)OCO3`, the negative-log IC50 (pIC50) – broadly, the negative decadic logarithm of the IC50, by convention in mol/L – was 8.10 with HCT-15 [1]; 7.43 in experiment [2]; 8.00 with T-24 [3]; 7.30 with K562 [4]; 8.15 in the experiment with HCT-15 [5]; 7.52 with U373 MG. For the same molecule, the pIC50 in the experiment with LoVo [6] was 8.05; in the experiment with K562 [7], 7.52; in the experiment with T-24 [8], 8.00; in the experiment on HCT-116 it was 7.70; in the experiment with U-87 MG [9], 7.42; in the experiment with Vero, 7.70. Also, the pIC50 in [10] was 8.00; in the experiment with LoVo [11] it was 8.05; in the experiment with U-87 MG [12], 7.40; in the experiment listed under Homo sapiens, 8.30; in experiment [13], 8.00.
As for `CO[C@H]1Nc2ccccc2C(=O)N2C=C(/C=C/C(=O)N(C)C)C[C@@H]12`, the pIC50 was 7.07 in the experiment with K562 [4]; 6.92 with K562 [14]; 7.30 in the experiment on HCT-116; 7.12 in the experiment on Vero; 7.07 in the experiment filed under Homo sapiens.
Take `COc1cccc2c1C(=O)c1c(O)c3c(c(O)c1C2=O)C[C@@](O)(C(=O)CO)C[C@@H]3O[C@H]1C[C@H](N)[C@H](O)[C@H](C)O1` [DOXORUBICIN]: the negative logarithm of the IC50 (pIC50) with HCT-15 [1] is 7.30; in experiment [2] it was 6.89; in the experiment on T-24 [3] it was 7.70; with K562 [4], 7.30; in the experiment with HCT-15 [5], 7.10; in the experiment on U373 MG it was 8.00. Moreover, the negative-log IC50 (pIC50) with LoVo [6] was 8.10; with K562 [7], 5.15; in the experiment on T-24 [8], less than 5.00; in the experiment with U-87 MG [9], 6.85; in the experiment on Vero, 5.30; in experiment [10], less than 5.00. For the same molecule, the negative logarithm of the IC50 (pIC50) was 7.10 with LoVo [11], 7.22 in the experiment on U-87 MG [12], 7.00 in the experiment filed under Homo sapiens and 7.52 in experiment [15].
The molecule `CO[C@@]12[C@H](COC(N)=O)C3=C(C(=O)C(C)=C(N)C3=O)N1C[C@@H]1N[C@@H]12` [MITOMYCIN] had a negative logarithm of the IC50 (pIC50) in the experiment listed under Homo sapiens of 6.30.
In the case of `CN(C)C(=O)/C=C/C1=CN2C(=O)c3cc4c(cc3NC(S(=O)(=O)O)[C@@H]2C1)OCO4` (some centres not stated) [SODIUM BISULFITE ADDUCT], the pIC50 was 7.60 in the experiment on HCT-116, 7.30 with Vero and 7.30 in the experiment listed under Homo sapiens.
